Hits are enriched below; roughly 6.4% of the tested compounds scored in any of these assays.
WT yeast gro inh: growth inhibition of WT yeast, mitochondrial fusion screen. mitochondrial fusion phenotypic screen, WT strain. 190,000 compounds, 2.1% hits. inhibition, % at 10 µM; in the data active = inhibition above about 58%; tested in S. cerevisiae
CHOP inh: inhibitors of CHOP induction in ER stress response; CHO-K1 CHOP-promoter luciferase, tunicamycin-induced, 15-18 h; inhibition, % at 10 µM; 220,000 compounds, 3.8% hits; AID 2732;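 active = compounds that reduced the stress-induced luciferase reporter signal by more than about 70% of percent inhibition, limit read from the data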
Tb MetRS inh: Trypanosoma brucei MetRS inhibition; purified T. brucei MetRS, ATP depletion, Kinase-Glo luminescence; inhibition, % at 11.9 µM; 360,000 compounds, 0.4% hits;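 active = inhibition above a per-plate cutoff of the control wells' mean inhibition plus 3 SD, cut at about 5.5% in these data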
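Material: T. brucei methionyl-tRNA synthetase, purified; reagent: substrates ATP, L-methionine and bulk Escherichia coli tRNA; dosing: 11.9 µM single point; timing: 15 min plus 2 h at 25 °C; detection: luminescence of leftover ATP; evaluation: % inhibition; control set: DMSO-only wells as low control; replicates: singlicate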
MPTP inh: blocks calcium-induced mitochondrial swelling | isolated mouse mitochondria, Ca2+ swelling absorbance, 30 min | 360,000 compounds, 1.4% hits | inhibition, % at 10 µM;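 active = inhibition of 50% or more, scaled per plate between neutral and stimulator controls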
NR3A LBD binder: NR3A (human) ligand-binding domain modulation; NR3A LBD differential scanning fluorimetry, Tm shift; 0% = protein alone, 100% = glycine-bound protein; Tm shift relative to glycine control, % at 25 µM; 340,000 compounds, 2.5% hits; AID 1259313;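 active = melting temperature shift of at least 10% of the positive control shift, at one fixed dose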
EBV gp42 block: EBV gp42 inhibition; Q1HVG2; Fluorescence polarization binding assay, mP read-out; inhibition, % (tested at 21.74 µM); 220,000 compounds, 0.42% hits; AID 1085; in the data active = inhibition above about 50%
Target sequence (Q1HVG2 whole entry, looked up): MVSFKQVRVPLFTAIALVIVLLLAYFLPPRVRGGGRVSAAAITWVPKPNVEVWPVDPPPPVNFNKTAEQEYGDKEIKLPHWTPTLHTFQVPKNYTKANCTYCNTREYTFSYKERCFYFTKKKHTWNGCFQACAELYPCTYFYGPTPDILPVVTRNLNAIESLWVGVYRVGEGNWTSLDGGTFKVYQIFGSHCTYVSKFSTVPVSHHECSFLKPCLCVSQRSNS
Of the large screens only hits and unclear results are named; the others gave an inactive call.

Cc1ccc(NC(=O)c2cnccn2)c(Br)c1	none (no result: WT yeast gro inh, CHOP inh, EBV gp42 block)
CSc1ccc(/C=N/NC(=O)CNc2ccc3ccccc3c2)cc1	WT yeast gro inh 65, NR3A LBD binder 21
COc1cc(/C=N/n2cnnc2)ccc1OCc1ccccc1	WT yeast gro inh 64
CCn1c(O)c(/C=C2\C=Nc3ccccc32)sc1=O	none
Cc1nn(C(=O)CNS(=O)(=O)c2ccccc2)c(C)c1Sc1ccc(Cl)cc1	CHOP inh 82
O=C(Oc1ccc(-c2nnco2)cc1)N1CCCCC1	none
Cc1nn(CCOc2ccccc2)c(=O)n1-c1ccc(Cl)cc1	none
O=C(N/N=C/c1cn(Cc2ccccc2)c2ccccc12)c1ccncc1	none
COc1ccc(C(=O)COC(=O)c2ccccn2)c(OC)c1	none (no result: WT yeast gro inh, CHOP inh, EBV gp42 block)
Cc1cc(/C=C2\C(=N)N3N=C(c4ccco4)SC3=NC2=O)c(C)n1Cc1ccccc1	none (no result: WT yeast gro inh)
CCOC(=O)N1CCC(N2Cc3cccc(C(=O)Nc4ccc(CC)cc4)c3C2=O)CC1	WT yeast gro inh 69
CCn1nc(C(=O)OCC(=O)c2c[nH]c3ccccc23)c2ccccc2c1=O	none
Cc1ccc(C)c(Cn2c(C(=O)OC(C)C)cc3c2ccn3C)c1	CHOP inh 73.2
CCc1nn2c(N)c(/C=C3\C=Nc4ccccc43)c(=O)nc2s1	none
COc1ccccc1S(=O)(=O)Nc1ccc2nc(C)sc2c1	none (no result: WT yeast gro inh, CHOP inh, EBV gp42 block)
COc1ccc(OCCCC(=O)Nc2ccc(N3CCOCC3)cc2)cc1	NR3A LBD binder 28
O=C(NC(C1CC1)C1CC1)C1CCC(=O)N(CCCN2CCCC2=O)C1 (configuration not stated)	none (no result: WT yeast gro inh, CHOP inh, EBV gp42 block)
CCOC(=O)C1(Cc2cccc(OC)c2)CCN(C/C=C/c2ccccc2)CC1	none
COc1cc(-c2nnc(SCC(=O)c3ccc(C)cc3)o2)cc(OC)c1OC	NR3A LBD binder 11
COc1cccc(CN(C(=O)c2ccco2)C(C(=O)NC2CCCC2)c2cccnc2)c1 (configuration not stated)	none
O=C(N/N=C/c1cccc([N+](=O)[O-])c1)c1cc2ccccc2o1	CHOP inh 95.2, NR3A LBD binder 13.2
Cc1ccc(C(=O)N2CCN(c3ccc(NC(=S)NC(=O)Cc4ccccc4)cc3)CC2)cc1	CHOP inh 74
CSCSC1=C(C#N)C(c2ccc(Cl)cc2)C(C(C)=O)=C(C)N1 (configuration not stated)	none (no result: Tb MetRS inh, MPTP inh, NR3A LBD binder)
COc1ccc(C(=O)N/N=C(\c2ccccc2)c2ccccn2)cc1	WT yeast gro inh 68
COc1cc(/C=N/n2nnnc2N)ccc1OC(C)C	none (no result: WT yeast gro inh, CHOP inh, EBV gp42 block)
O=C(CSc1n[nH]c(-c2ccco2)n1)Nc1ccccc1F	none (no result: WT yeast gro inh, CHOP inh, EBV gp42 block)
Cn1c(=O)c2c(SC3CCCC3)nc(C3CC3)nc2n(C)c1=O	CHOP inh 80
COc1ccc(/C(N)=N/OC(=O)C2CCCCC2)cc1	none (no result: WT yeast gro inh, CHOP inh, EBV gp42 block)
CC(C)n1nc(C(=O)OCC(=O)c2c[nH]c3ccccc23)c2ccccc2c1=O	CHOP inh 80.5
C/C(=N\NC(=O)c1ccc(O)cc1)c1ccc2c(c1)Nc1ccccc1S2	NR3A LBD binder 21
COc1cc(C(=O)N2CC(=O)Nc3ccccc32)cc(OC)c1OC	none (no result: WT yeast gro inh, CHOP inh, NR3A LBD binder, EBV gp42 block)
O=C(NNC(=O)c1ccccc1-n1cccc1)c1ccccc1	none
C/C(=N\NC(=O)c1ccn(C)n1)c1ccc(NC(=O)c2cccc(F)c2)cc1	NR3A LBD binder 15.6 (no result: WT yeast gro inh, CHOP inh, EBV gp42 block)
CSc1ccc(/C=N/NC(=O)CNc2cccc3ccccc23)cc1	CHOP inh 94, NR3A LBD binder 19
C=CCn1c(SCC(=O)c2[nH]c(C)c(C(=O)OCC)c2C)nc2scc(-c3ccccc3)c2c1=O	CHOP inh 88
CC(C)c1c(C(=O)N/N=C2\CCc3ccccc32)nnn1-c1nonc1N	NR3A LBD binder 10.4 (no result: WT yeast gro inh, CHOP inh, EBV gp42 block)
COc1ccc(S(=O)(=O)NCc2ccc(C(=O)N3CCN(Cc4ccccc4)CC3)cc2)cc1	none (no result: WT yeast gro inh, CHOP inh, EBV gp42 block)
Cn1c(O)c(C2=c3ccccc3=NC2=O)[nH]c1=S	CHOP inh 84.3
CC1(c2ccc([N+](=O)[O-])cc2)CC(C)(C)N(C(=O)c2ccccc2)c2ccccc21 (configuration not stated)	WT yeast gro inh 77.1, CHOP inh 80.7 (no result: Tb MetRS inh, MPTP inh, NR3A LBD binder)
CCc1nnc(NC(=O)CSc2ccc(-c3ccc(F)cc3)nn2)s1	none (no result: Tb MetRS inh, MPTP inh, NR3A LBD binder)
CCOC(=O)c1ccc(-n2c(C)nc3c(cnn3-c3ccccc3Cl)c2=O)cc1	none
N#Cc1cccc(NC(=O)Cc2ccsc2)c1	none (no result: WT yeast gro inh, CHOP inh, EBV gp42 block)
CCOc1ccccc1-c1nc(CN2CCN(C(=O)c3ccco3)CC2)c(C)o1	none (no result: WT yeast gro inh, CHOP inh, EBV gp42 block)
Cc1ccc(S(=O)(=O)N(C)c2ccc(OC(=O)c3ccc(N4CCCC4=O)cc3)cc2)cc1	none (no result: WT yeast gro inh, CHOP inh, EBV gp42 block)
O=C(Nc1ccc(-c2nc3ccccc3s2)c(O)c1)C1=COCCO1	CHOP inh 71.6, NR3A LBD binder 36.5
O=C(COC(=O)CNS(=O)(=O)c1ccc(Br)cc1Cl)NC1CCCC1	NR3A LBD binder 18.1 (no result: WT yeast gro inh, CHOP inh, EBV gp42 block)
Cn1c(NCc2ccco2)nc2c1c(=O)n(Cc1ccc(Cl)cc1)c(=O)n2C	CHOP inh 79.3, NR3A LBD binder 14.9
Cc1ccc(C(=O)Nc2ccccc2C(=O)N2CC3(C)CC2CC(C)(C)C3)cc1 (configuration not stated)	CHOP inh 93
CC(C)=C[C@H]1C[C@H](C)[C@H]2CC[C@H](C)c3c(O[C@@H]4OC[C@@H](O)[C@H](O)C4O)c(O)c(C)c1c32 (some centres not stated)	NR3A LBD binder 29 (no result: WT yeast gro inh, CHOP inh, EBV gp42 block)
O=C(Cn1cc([N+](=O)[O-])cn1)NCCc1nc2ccccc2[nH]1	none
Cc1ccc(NC2=C(NC(=O)c3ccccc3)C(=O)c3ccccc3C2=O)cc1Cl	WT yeast gro inh 67.9, NR3A LBD binder 20.2
N#C/C(=C\c1cccs1)C(=O)c1ccccc1	NR3A LBD binder 14 (no result: WT yeast gro inh)
Fc1ccc(NC(=S)Nc2cccnc2)cc1	none
Cc1cc(NC2CCCCC2)nc(-c2ccccc2O)n1	CHOP inh 87
Cc1[nH]c2c(Br)cccc2c1[C@H]1[C@@H](CC#N)C1(C)C	CHOP inh 71.8
Cc1cnc(C(=O)OCC(=O)NCc2ccc(Cl)cc2)cn1	none (no result: WT yeast gro inh, CHOP inh, EBV gp42 block)
O=C1N=c2ccccc2=C1c1sc(=S)n(NC(=O)c2ccccc2)c1O	CHOP inh 94, NR3A LBD binder 31 (no result: WT yeast gro inh)
CNC(=O)N1c2ccccc2CCc2ccccc21	none (no result: WT yeast gro inh, CHOP inh, EBV gp42 block)
Cc1ccc(Cl)cc1N1CCN(C(=O)Cc2csc(Nc3nc(=S)[nH]c4ccccc34)n2)CC1	CHOP inh 84

Compound activity as filed in PubChem.
